A selection: hits, their analogues and other compounds. The true share with any hit is near 5.3%.
CSC inhib – blocks cancer stem cells; cancer stem cell-like cells viability, luminescence; inhibition, % at 7.5 µM; hit rate 1.1% among 300,000; AID 2717; in the data active means inhibition above about 75%; inconclusive means no clear call, values can overlap the other calls; tested in HMLE shEcad cells
Beta cell apopt – beta cell apoptosis inhibition. hit rate 0.8% among 300,000. INS-1E cytokine-induced death, ATP luminescence, 48 h; percent of positive-control rescue, neutral wells zero. protection from apoptosis, % (test concentration not listed);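 active means Every replicate reaches about 75%, or at least half do and their mean reaches it too, limit read from the data; inconclusive means At least half of replicates reach the limit but their mean does not; inactive means Under half of replicates reach the limit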;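 further: 0% = cytokine-treated negative control wells and 100% = positive control rescue; higher means more ATP so stronger rescue from cytokine killing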
NLRP3 yeast inh – NALP3 inhibition in yeast; Yeast reconstituted NLRP3/ASC/caspase-1, beta-gal luminescence, 24 h; AID 2825; inhibition, % at 10 µM; hit rate 0.39% among 330,000;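 active means inhibition of 50% or more; inactive means inhibition below 50%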;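 further: plate controls were induced DMSO wells for no effect and uninduced yeast grown without galactose for full effect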
Mdm2 MdmX PPI – disrupts the human Mdm2-MdmX interaction; hit rate 3% among 330,000; inhibition, % at 8 µM; AID 485346; O15151+Q00987; SaOS-2 split-luciferase Mdm2/MdmX complementation, luminescence;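 active means inhibition of at least 50% at 8 µM in the primary screen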
Target sequence (O15151 whole entry, looked up): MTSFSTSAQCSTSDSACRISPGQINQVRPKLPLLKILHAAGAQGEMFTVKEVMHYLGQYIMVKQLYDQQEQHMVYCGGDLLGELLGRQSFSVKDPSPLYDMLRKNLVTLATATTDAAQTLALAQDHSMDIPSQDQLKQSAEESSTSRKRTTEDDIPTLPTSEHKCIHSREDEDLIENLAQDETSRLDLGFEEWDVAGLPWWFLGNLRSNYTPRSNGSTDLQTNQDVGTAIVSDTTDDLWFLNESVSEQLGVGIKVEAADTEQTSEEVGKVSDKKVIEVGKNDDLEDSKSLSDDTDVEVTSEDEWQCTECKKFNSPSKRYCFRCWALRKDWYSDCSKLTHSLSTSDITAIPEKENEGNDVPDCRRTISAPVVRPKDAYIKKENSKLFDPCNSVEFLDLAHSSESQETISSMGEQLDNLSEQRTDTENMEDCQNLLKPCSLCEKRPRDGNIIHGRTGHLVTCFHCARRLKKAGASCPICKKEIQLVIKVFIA
Target sequence (Q00987 whole entry, looked up): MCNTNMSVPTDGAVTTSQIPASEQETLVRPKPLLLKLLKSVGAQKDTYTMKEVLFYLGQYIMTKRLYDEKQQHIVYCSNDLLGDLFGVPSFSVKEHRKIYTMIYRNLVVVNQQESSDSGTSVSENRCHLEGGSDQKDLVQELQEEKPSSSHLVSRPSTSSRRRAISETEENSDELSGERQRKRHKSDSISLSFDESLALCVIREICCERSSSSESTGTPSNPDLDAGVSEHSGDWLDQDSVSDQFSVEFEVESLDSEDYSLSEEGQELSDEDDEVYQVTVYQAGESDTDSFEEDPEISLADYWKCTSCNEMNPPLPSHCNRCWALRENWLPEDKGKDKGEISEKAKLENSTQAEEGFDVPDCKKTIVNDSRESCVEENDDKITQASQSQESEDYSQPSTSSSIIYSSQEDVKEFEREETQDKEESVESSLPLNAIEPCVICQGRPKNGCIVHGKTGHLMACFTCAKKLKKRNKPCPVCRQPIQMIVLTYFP
T cruzi inh – T. cruzi replication inhibition; T. cruzi beta-gal in NIH3T3, luminescence, 90 h; inhibition, % (test concentration not listed); hit rate 1.4% among 300,000;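 active means mean inhibition across valid replicates above about 55%, limit read from the data; inconclusive means mean below that limit but half or more replicates reach it; inactive means mean below it, under half of replicates reach it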;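 further: signal also drops with host cell toxicity which is not excluded here; 0% = plate median of DMSO wells and 100% = zero luminescence signal; higher percent means less beta-gal luminescence so fewer parasites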
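Assay system: NIH/3T3 host cells with β-galactosidase reporter T. cruzi; input: 5,000 host fibroblasts per well; compound: single 50 nL compound addition per well in DMSO; timing: ≥90 h infection period, 3 h prior cell attachment; measured by: GalScreen β-gal luminescence, detergent lysis, 60 min; evaluation: percent inhibition of parasite-derived β-gal signal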
Calb FLC – C. albicans growth modulation with fluconazole. C. albicans CaCi-2 (fluconazole-resistant clinical isolate) + fluconazole, Alamar Blue growth, 48 h. hit rate 0.57% among 300,000. growth inhibition, % (test concentration not listed);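 active means growth inhibition above about 58% in most replicates, limit read from the data, passing the limit was not always enough; inconclusive means exactly half the replicates above a set limit; inactive means most replicates below a set limit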;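 further: all wells also contain fluconazole at 8 µg/ml as a sub-toxic cotreatment; 0% = median of DMSO wells and 100% = median of geldanamycin control wells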
* marks the source's active call; other numbers are inactive results; ? = inconclusive; / = no result given.

SMILES	CSC inhib	Beta cell apopt	NLRP3 yeast inh	Mdm2 MdmX PPI	T cruzi inh	Calb FLC
Cc1ccc(-n2ncc(Br)c(Br)c2=O)cc1	/	/	/	/	75*	97*
Cc1ccc(/C=C/C(=O)NC2CCCCCCC2)o1	145*	6	22	-5	-7	-7
O=C(Cn1cnc2cc([N+](=O)[O-])ccc2c1=O)Nc1ccc2c(c1)CCC2	/	-3	7	21	64*	3
Cc1ccc(NC(=S)/N=C(\N)Nc2nc(C)c3cc(C)c(C)cc3n2)cc1C	0	0	23	43	61*	-8
CCCOc1ccc(N)cc1N	30	99*	23	18	-7	-3
N#Cc1c(-c2ccccc2)nc(SCc2ccc(Cl)cc2)[nH]c1=O	104*	-11	7	17	-20	29
CC(C)N1CCc2c(sc(NC(=O)c3ccc4ccccc4c3)c2C(N)=O)C1	79*	25	10	41	39	-2
CCCCN(CC)c1nc(-c2ccncc2)nc2ccccc12	30	-7	30	35	54	-12
COC(=O)c1c(NC(=O)c2ccco2)sc2c1CCC2	76*	4	27	-18	5	-5
O=C(NCCOc1ccccc1)c1cc(C(=O)NCCOc2ccccc2)cc([N+](=O)[O-])c1	13	3	23	35	68*	-7
CCNc1nc(NCC)nc(N(C#N)CCOc2ccccc2)n1	31	9	14	12	10	-1
O=C(CC12CC3CC(CC(C3)C1)C2)NC(=S)Nc1ccc(CN2CCOCC2)cc1	-16	4	27	40	82*	-34
CC(=O)Nc1ccc(-n2c(=O)c3ccccc3c3ccccc3c2=O)cc1	-7	12	-6	-12	-11	-13
Cc1cc(C)c(CN2CCN(C(=O)Cn3cnc4c(OCc5ccccc5)ncnc43)CC2)c(C)c1	/	77*	12	45	/	/
COc1cc(NC2CCCCC2O)c2nc(-c3ccc(Cl)cc3)ccc2c1 (configuration not stated)	?	80*	25	47	47	-4
O=C(NCc1ccco1)Nc1cccs1	-4	-11	23	6	-11	-3
CN(C)c1nc(Cl)nc(N(C#N)CCOc2ccccc2)n1	2	-5	19	17	1	113*
CC1(C(=O)O)CCC(C(N)=O)C1(C)C (configuration not stated)	-7	-1	-6	13	-6	1
Cn1cc([N+](=O)[O-])c(C(=O)Nc2ccc(C(=O)N3CCCCC3)cc2)n1	/	-5	10	27	-32	6
CC1(NC(=S)NCCCCCCNC(=S)NC2(C)CCS(=O)(=O)C2)CCS(=O)(=O)C1 (configuration not stated)	0	2	10	-12	-7	24
CC(=O)c1cccc(NC(=O)/C=C/c2ccc([N+](=O)[O-])s2)c1	/	/	/	/	56*	5
Cc1ccc(N2NC(=O)/C(=C\c3cc4c(cc3[N+](=O)[O-])OCO4)C2=O)cc1C	88*	3	/	/	7	2
O=c1c2c(nc3c(-c4ccc(Cl)cc4)c[nH]n13)CCCC2	/	93*	-5	42	-7	5
Fc1ccc2nc(Nc3nc4c(F)cccc4s3)sc2c1	-6	50	-7	26	-5	8
Cn1cc(-c2nnnn2-c2ccc(Cl)cc2)c(=O)c2ccccc21	-3	2	16	30	6	-4
SMILES	CSC inhib	Beta cell apopt	NLRP3 yeast inh	Mdm2 MdmX PPI	T cruzi inh	Calb FLC
CCc1cc(CNC(=O)CC2C(=O)NCCN2Cc2cccc(OC)c2)on1 (configuration not stated)	-2	0	14	5	-7	-25
COc1ccc(CN2CCCC(N3CCN(c4cccc(Cl)c4)CC3)C2)cc1OC (configuration not stated)	-9	16	30	14	56*	-3
CCc1ccc(Nc2n[n+](-c3ccccc3)c(-c3cc(OC)c(OC)cc3Br)s2)cc1	0	-5	16	12	18	-30
O=C(Cn1cnc2cc([N+](=O)[O-])ccc2c1=O)NCCc1ccc(Cl)cc1	-7	-4	10	-21	64*	15
CCC1(C)Cc2c(sc3nc(SC)n(Cc4ccccc4)c(=O)c23)CO1 (configuration not stated)	96*	20	-11	-54	21	2
COc1ccc(S(=O)(=O)N2N=C(C)Oc3ccccc3C2=O)cc1	54	3	9	48	-69	3
Cc1c2c(n3c(nc4ccccc43)c1C#N)N(CCN(C)C)CC2	-4	45	16	30	70*	10
